The target of assay [1] is T1, Nitric oxide synthase, inducible (Mus musculus, UniProt P29477).
T1 sequence (P29477 whole entry): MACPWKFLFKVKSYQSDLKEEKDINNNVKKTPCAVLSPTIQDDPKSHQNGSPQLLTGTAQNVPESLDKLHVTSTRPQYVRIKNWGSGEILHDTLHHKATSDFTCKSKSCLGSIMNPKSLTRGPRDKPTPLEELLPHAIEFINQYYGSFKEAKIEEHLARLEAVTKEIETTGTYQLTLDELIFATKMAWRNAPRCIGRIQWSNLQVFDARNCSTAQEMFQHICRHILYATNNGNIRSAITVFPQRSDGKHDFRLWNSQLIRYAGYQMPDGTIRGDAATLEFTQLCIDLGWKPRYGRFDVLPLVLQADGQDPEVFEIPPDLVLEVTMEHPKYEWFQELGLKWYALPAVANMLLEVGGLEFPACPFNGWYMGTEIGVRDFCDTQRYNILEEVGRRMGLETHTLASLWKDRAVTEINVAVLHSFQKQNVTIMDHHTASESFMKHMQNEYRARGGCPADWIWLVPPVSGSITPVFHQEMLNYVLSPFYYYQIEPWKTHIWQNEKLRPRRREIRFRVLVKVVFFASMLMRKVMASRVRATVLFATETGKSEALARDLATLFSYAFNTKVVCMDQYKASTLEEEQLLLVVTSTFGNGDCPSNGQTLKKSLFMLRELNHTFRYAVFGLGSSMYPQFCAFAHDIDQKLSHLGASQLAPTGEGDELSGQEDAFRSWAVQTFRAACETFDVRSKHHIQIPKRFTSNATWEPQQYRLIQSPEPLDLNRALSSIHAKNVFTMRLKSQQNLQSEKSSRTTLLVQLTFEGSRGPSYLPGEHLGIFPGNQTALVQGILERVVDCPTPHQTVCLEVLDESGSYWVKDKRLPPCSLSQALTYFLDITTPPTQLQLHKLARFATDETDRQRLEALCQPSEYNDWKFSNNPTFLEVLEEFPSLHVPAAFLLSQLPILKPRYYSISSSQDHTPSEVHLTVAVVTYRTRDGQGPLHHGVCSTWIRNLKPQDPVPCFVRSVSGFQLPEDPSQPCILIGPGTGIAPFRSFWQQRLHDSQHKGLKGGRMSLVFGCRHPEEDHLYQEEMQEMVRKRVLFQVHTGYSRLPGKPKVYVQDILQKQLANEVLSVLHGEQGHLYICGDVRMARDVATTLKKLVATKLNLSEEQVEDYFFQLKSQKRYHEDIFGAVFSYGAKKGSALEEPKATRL
The experiment in a line: Inhibition of mouse recombinant iNOS using [3H]L-arginine substrate assessed as formation of [3H]L-citruline by liquid scintillation counting analysis. Put shortly:
(§1)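 Recombinant enzyme inhibition was read as [3H]L-citrulline formed from [3H]L-arginine. Each inhibitor was tested at seven concentrations in triplicate, with IC50 given as mean ± SD. Selectivity is the eNOS IC50 divided by the iNOS IC50.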

For assay [2], the species on record is Rattus norvegicus. The experiment in a line: Induction of NA-induced LPS-treated Sprague-Dawley rat mesenteric vascular artery vasoconstriction effect measured at 100 uM/30 mins preincubation relative to basal level. It is filed as functional, organism-based.
The species entered for assay [3] is Rattus norvegicus. The experiment in a line: Reduction of Ach-mediated NO-dependent precontracted Sprague-Dawley rat mesenteric vascular artery vasorelaxation measured at 100 uM/30 mins preincubation. It is filed as functional, organism-based. Put shortly: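 Isolated SD rat mesenteric arteries precontracted with 10 μM NA to about 80% of maximal vasoconstriction. Preincubation 30 min at 100 μM, then dose-response to ACh (0.01–3 μM/30 s) for NO-dependent (eNOS-mediated) vasorelaxation, compared with control curve. Mean ± SEM of duplicates, four independent experiments; two-way repeated-measures ANOVA.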

Assay [4] is described as follows: Selectivity ratio of IC50 for bovine recombinant eNOS to IC50 for mouse recombinant iNOS.
For assay [5], the target named is T2, Nitric oxide synthase 3 (Bos taurus, UniProt P29473).
T2 sequence (P29473 whole entry): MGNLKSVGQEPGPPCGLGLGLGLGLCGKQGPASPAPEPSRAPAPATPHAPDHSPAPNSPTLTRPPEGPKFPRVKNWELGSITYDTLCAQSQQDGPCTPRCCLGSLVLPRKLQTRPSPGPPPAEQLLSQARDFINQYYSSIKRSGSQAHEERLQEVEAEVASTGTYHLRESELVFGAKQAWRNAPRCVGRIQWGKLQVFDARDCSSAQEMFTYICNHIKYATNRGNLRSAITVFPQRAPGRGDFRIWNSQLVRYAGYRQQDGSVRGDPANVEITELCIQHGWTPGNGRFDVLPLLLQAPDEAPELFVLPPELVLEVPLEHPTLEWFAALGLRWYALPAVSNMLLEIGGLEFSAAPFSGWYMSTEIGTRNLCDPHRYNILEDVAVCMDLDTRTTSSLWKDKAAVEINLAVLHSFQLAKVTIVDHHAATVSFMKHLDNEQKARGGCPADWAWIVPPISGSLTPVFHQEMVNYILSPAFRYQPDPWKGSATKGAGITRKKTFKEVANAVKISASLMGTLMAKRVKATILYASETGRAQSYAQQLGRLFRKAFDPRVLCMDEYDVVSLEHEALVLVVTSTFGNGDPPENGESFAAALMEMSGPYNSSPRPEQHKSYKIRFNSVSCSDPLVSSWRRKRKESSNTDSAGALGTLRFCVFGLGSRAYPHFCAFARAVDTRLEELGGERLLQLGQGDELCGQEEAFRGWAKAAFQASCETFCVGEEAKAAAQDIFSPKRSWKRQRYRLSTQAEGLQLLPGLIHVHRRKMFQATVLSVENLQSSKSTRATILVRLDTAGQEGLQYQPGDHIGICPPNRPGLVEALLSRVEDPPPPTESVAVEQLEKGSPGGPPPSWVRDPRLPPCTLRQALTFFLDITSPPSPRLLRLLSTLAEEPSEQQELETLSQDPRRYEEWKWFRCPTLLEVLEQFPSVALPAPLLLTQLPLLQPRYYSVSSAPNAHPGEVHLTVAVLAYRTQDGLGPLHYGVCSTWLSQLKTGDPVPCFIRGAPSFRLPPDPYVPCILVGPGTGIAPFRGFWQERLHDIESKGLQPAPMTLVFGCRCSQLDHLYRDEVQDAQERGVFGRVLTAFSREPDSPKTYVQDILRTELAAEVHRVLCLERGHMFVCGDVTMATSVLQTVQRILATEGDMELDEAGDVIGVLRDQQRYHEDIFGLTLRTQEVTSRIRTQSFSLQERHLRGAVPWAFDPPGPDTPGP
The experiment in a line: Inhibition of bovine recombinant eNOS using [3H]L-arginine substrate assessed as formation of [3H]L-citruline by liquid scintillation counting analysis. The method in brief: as §1

The species entered for assay [6] is Rattus norvegicus. The experiment in a line: Induction of NA-induced LPS-treated Sprague-Dawley rat mesenteric vascular artery vasoconstriction effect measured at 0.43 uM/30 mins preincubation. It counts as functional, organism-based. Put shortly:
(§2)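 Mesenteric arteries came from SD rats injected with LPS. NA dose-response curves (10 nM–10 μM) were recorded before and after 30 min preincubation with inhibitor. Read-outs were peak perfusion pressure (mmHg) and duration as AUC (mmHg × sec). Data are mean ± SEM of duplicates from four independent experiments.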

The species named for assay [7] is Rattus norvegicus. The experiment in a line: Induction of NA-induced LPS-treated Sprague-Dawley rat mesenteric vascular artery vasoconstriction effect measured at 100 uM/30 mins preincubation. It counts as functional, organism-based. The method in brief:
as §2

The species entered for assay [8] is Rattus norvegicus. The experiment in a line: Reduction of Ach-mediated NO-dependent precontracted Sprague-Dawley rat mesenteric vascular artery vasorelaxation measured at 0.85 uM/30 mins preincubation. It is filed as functional, organism-based. Put shortly: (§3)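 Mesenteric arteries were isolated from SD rats and precontracted to ~80% of maximal constriction with 10 μM NA. The inhibitor was preincubated for 30 min, then ACh dose-response curves were run (0.01–3 μM/30 s) against control, followed by L-NAME (100 μM). Data are mean ± SEM of duplicates from four independent experiments, analysed by two-way repeated-measures ANOVA.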

Assay [9] is filed under the species Rattus norvegicus. In words: Induction of NA-induced LPS-treated Sprague-Dawley rat mesenteric vascular artery vasoconstriction effect measured at 1 uM/30 mins preincubation. It is filed as functional, organism-based. The method in brief: as §2
Assay [10] is filed under the species Rattus norvegicus. In words: Reduction of Ach-mediated NO-dependent precontracted Sprague-Dawley rat mesenteric vascular artery vasorelaxation measured at 1 to 1.2 uM/30 mins preincubation. It counts as functional, organism-based. Put shortly:
as §3

For assay [11], the species on record is Rattus norvegicus. The experiment in a line: Induction of NA-induced LPS-treated Sprague-Dawley rat mesenteric vascular artery vasoconstriction effect measured at 0.43 uM/30 mins preincubation relative to basal level. It is filed as functional, organism-based. Put shortly: as §2
The species entered for assay [12] is Rattus norvegicus. The experiment in a line: Reduction of Ach-mediated NO-dependent precontracted Sprague-Dawley rat mesenteric vascular artery vasorelaxation measured at 0.43 uM/30 mins preincubation. It is filed as functional, organism-based. Put shortly: as §3
The species named for assay [13] is Rattus norvegicus. In words: Reduction of Ach-mediated NO-dependent precontracted Sprague-Dawley rat mesenteric vascular artery vasorelaxation measured up to 0.7 uM/30 mins preincubation. It counts as functional, organism-based. Put shortly:
as §3

For assay [14], the species on record is Rattus norvegicus. The experiment in a line: Induction of NA-induced LPS-treated Sprague-Dawley rat mesenteric vascular artery vasoconstriction effect measured at 1 uM/30 mins preincubation relative to basal level. It counts as functional, organism-based. Put shortly:
as §2

Assay [15] is filed under the species Rattus norvegicus. The experiment in a line: Reduction of Ach-mediated NO-dependent precontracted Sprague-Dawley rat mesenteric vascular artery vasorelaxation measured at 1 uM/30 mins preincubation. It is filed as functional, organism-based. The method in brief:
as §3

Active and inactive are the calls of the source. No cut-off for these calls is given here.

Regarding `CC(=N)NCc1cccc(CNC(=O)CN)c1`, the half-maximal inhibitory concentration (IC50) (in general, the midpoint of a concentration-inhibition curve) in [1] is more than 10 µM.

For the compound `COC(=O)[C@@H](N)CCCNC(=N)N[N+](=O)[O-]`, the result in assay [2] was Active. For the same compound, in assay [3], the inhibition entry was “Active”.

`CC(=N)NCc1cccc(CNC(=O)c2ccc(C(=O)O)cc2)c1`: in assay [4], the Ratio IC50 is 550. Besides, the IC50 in assay [1] amounted to 0.165 µM; in [5], 90.8 µM.

Regarding `CC(=N)NCc1cccc(CNC(=O)CCC(=O)O)c1`, the Ratio IC50 in assay [4] was more than 2300. The result in assay [6], in [7], in assay [8], in assay [9], in assay [10] and in assay [11] was Active. Besides, the IC50 is 0.428 µM in assay [1] and more than 1000 µM in [5]. In addition, the inhibition entry in assay [12], in [13] and in assay [3] was “inactive” each time.

For `CC(=N)NCc1cccc(CNCc2ccccc2[N+](=O)[O-])c1`, the Ratio IC50 in assay [4] is 300. Also, the values for the IC50 in [1] and in assay [5] were 0.1 µM and 30 µM, respectively.

For the compound `CC(=N)NCc1cccc(CN)c1` [1400W], in [1], the IC50 is 0.1 µM. The outcome in [14] was Active. Also, the inhibition result in assay [15] is “inactive”.

Turning to `CC(=N)NCc1cccc(CNC(=O)CCN)c1`, in [1], the half-inhibitory concentration (IC50) was more than 10 µM.

For the compound `CC(=N)NCc1cccc(CNC(=O)CC(=O)O)c1`, the IC50 in assay [1] was more than 10 µM.

Regarding `CC(=N)NCc1cccc(CN(Cc2ccc([N+](=O)[O-])cc2)Cc2ccc([N+](=O)[O-])cc2)c1`, the Ratio IC50 in assay [4] is 200. The IC50 in assay [1] was 0.5 µM; in assay [5], 100 µM.

In the case of `CC(=N)NCc1cccc(CNC(=O)CCCN)c1`, in assay [1], the half-maximal inhibitory concentration (IC50) is more than 10 µM.
